Test system: U2OS
Assay: Multiplex assay against U2OS
Assay type: toxicity, cell-based
Conditions: human
Outline: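 Compound was added to live cells that had been stained at seeding with Hoechst33342, BioTracker Green Microtubule Cytoskeleton Dye, MitoTracker Red and Annexin V Alexa Fluor 680, and imaging followed on a CQ1 microscope at 37°C and 5% CO2. CellPathfinder machine-learning gating divided cells into Hoechst high-intensity objects or normal cells, normal cells into healthy, pyknosed or fragmented nuclei, and pyknosed cells into mitotic or apoptotic. Tubulin, mitochondrial-mass and membrane-permeability phenotypes are per cents of healthy-nucleus cells.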

[1] = 12 h, 1 µM, compound concentration 1 uM, replicate 1
[2] = 12 h, 1 µM, compound concentration 1 uM, replicate 2
[3] = 12 h, 10 µM, compound concentration 10 uM, replicate 1
[4] = 12 h, 10 µM, compound concentration 10 uM, replicate 2
[5] = 24 h, 1 µM, compound concentration 1 uM, replicate 1
[6] = 24 h, 1 µM, compound concentration 1 uM, replicate 2
[7] = 24 h, 10 µM, compound concentration 10 uM, replicate 1
[8] = 24 h, 10 µM, compound concentration 10 uM, replicate 2
[9] = 48 h, 1 µM, compound concentration 1 uM, replicate 1
[10] = 48 h, 1 µM, compound concentration 1 uM, replicate 2
[11] = 48 h, 10 µM, compound concentration 10 uM, replicate 1
[12] = 48 h, 10 µM, compound concentration 10 uM, replicate 2

O=S(=O)(c1ccccc1)c1cnc2c(N3CCNCC3)cccc2c1 [INTEPIRDINE]
Population Apoptotic (%) [1]: 76% | Population Fragmented Nuclei (%) [1]: 23% | Population Healthy Nuclei (%) [1]: 68% | Population Hoechst High Intensity Objects (%) [1]: 1% | Population Membrane Permeable-Phenotype (%) [1]: 6% | Population Mitochondria Different-Phenotype (%) [1]: 3% | Population Mitotic Cells (%) [1]: 23% | Population Normal (%) [1]: 98% | Population Pyknosed Nuclei (%) [1]: 7% | Population Tubulin-Different-Phenotype (%) [1]: 4% | Total Cell Count [1]: 267 | Population Apoptotic (%) [2]: 70% | Population Fragmented Nuclei (%) [2]: 17% | Population Healthy Nuclei (%) [2]: 71% | Population Hoechst High Intensity Objects (%) [2]: 0% | Population Membrane Permeable-Phenotype (%) [2]: 7% | Population Mitochondria Different-Phenotype (%) [2]: 6% | Population Mitotic Cells (%) [2]: 30% | Population Normal (%) [2]: 100% | Population Pyknosed Nuclei (%) [2]: 11% | Population Tubulin-Different-Phenotype (%) [2]: 7% | Total Cell Count [2]: 88 | Population Apoptotic (%) [3]: 58% | Population Fragmented Nuclei (%) [3]: 25% | Population Healthy Nuclei (%) [3]: 61% | Population Hoechst High Intensity Objects (%) [3]: 3% | Population Membrane Permeable-Phenotype (%) [3]: 23% | Population Mitochondria Different-Phenotype (%) [3]: 11% | Population Mitotic Cells (%) [3]: 41% | Population Normal (%) [3]: 96% | Population Pyknosed Nuclei (%) [3]: 12% | Population Tubulin-Different-Phenotype (%) [3]: 14% | Total Cell Count [3]: 204 | Population Apoptotic (%) [4]: 85% | Population Fragmented Nuclei (%) [4]: 10% | Population Healthy Nuclei (%) [4]: 79% | Population Hoechst High Intensity Objects (%) [4]: 2% | Population Membrane Permeable-Phenotype (%) [4]: 12% | Population Mitochondria Different-Phenotype (%) [4]: 13% | Population Mitotic Cells (%) [4]: 14% | Population Normal (%) [4]: 97% | Population Pyknosed Nuclei (%) [4]: 10% | Population Tubulin-Different-Phenotype (%) [4]: 10% | Total Cell Count [4]: 139 | Population Apoptotic (%) [5]: 80% | Population Fragmented Nuclei (%) [5]: 22% | Population Healthy Nuclei (%) [5]: 67% | Population Hoechst High Intensity Objects (%) [5]: 2% | Population Membrane Permeable-Phenotype (%) [5]: 7% | Population Mitochondria Different-Phenotype (%) [5]: 2% | Population Mitotic Cells (%) [5]: 19% | Population Normal (%) [5]: 97% | Population Pyknosed Nuclei (%) [5]: 9% | Population Tubulin-Different-Phenotype (%) [5]: 4% | Total Cell Count [5]: 319 | Population Apoptotic (%) [6]: 69% | Population Fragmented Nuclei (%) [6]: 14% | Population Healthy Nuclei (%) [6]: 73% | Population Hoechst High Intensity Objects (%) [6]: 0% | Population Membrane Permeable-Phenotype (%) [6]: 3% | Population Mitochondria Different-Phenotype (%) [6]: 3% | Population Mitotic Cells (%) [6]: 30% | Population Normal (%) [6]: 99% | Population Pyknosed Nuclei (%) [6]: 12% | Population Tubulin-Different-Phenotype (%) [6]: 1% | Total Cell Count [6]: 108 | Population Apoptotic (%) [7]: 72% | Population Fragmented Nuclei (%) [7]: 23% | Population Healthy Nuclei (%) [7]: 60% | Population Hoechst High Intensity Objects (%) [7]: 3% | Population Membrane Permeable-Phenotype (%) [7]: 17% | Population Mitochondria Different-Phenotype (%) [7]: 14% | Population Mitotic Cells (%) [7]: 27% | Population Normal (%) [7]: 96% | Population Pyknosed Nuclei (%) [7]: 16% | Population Tubulin-Different-Phenotype (%) [7]: 10% | Total Cell Count [7]: 233 | Population Apoptotic (%) [8]: 77% | Population Fragmented Nuclei (%) [8]: 10% | Population Healthy Nuclei (%) [8]: 77% | Population Hoechst High Intensity Objects (%) [8]: 0% | Population Membrane Permeable-Phenotype (%) [8]: 10% | Population Mitochondria Different-Phenotype (%) [8]: 17% | Population Mitotic Cells (%) [8]: 22% | Population Normal (%) [8]: 99% | Population Pyknosed Nuclei (%) [8]: 11% | Population Tubulin-Different-Phenotype (%) [8]: 6% | Total Cell Count [8]: 156 | Population Apoptotic (%) [9]: 89% | Population Fragmented Nuclei (%) [9]: 15% | Population Healthy Nuclei (%) [9]: 70% | Population Hoechst High Intensity Objects (%) [9]: 3% | Population Membrane Permeable-Phenotype (%) [9]: 6% | Population Mitochondria Different-Phenotype (%) [9]: 4% | Population Mitotic Cells (%) [9]: 10% | Population Normal (%) [9]: 96% | Population Pyknosed Nuclei (%) [9]: 14% | Population Tubulin-Different-Phenotype (%) [9]: 4% | Total Cell Count [9]: 416 | Population Apoptotic (%) [10]: 76% | Population Fragmented Nuclei (%) [10]: 13% | Population Healthy Nuclei (%) [10]: 68% | Population Membrane Permeable-Phenotype (%) [10]: 3% | Population Mitochondria Different-Phenotype (%) [10]: 2% | Population Mitotic Cells (%) [10]: 23% | Population Pyknosed Nuclei (%) [10]: 18% | Population Tubulin-Different-Phenotype (%) [10]: 2% | Total Cell Count [10]: 148 | Population Apoptotic (%) [11]: 78% | Population Fragmented Nuclei (%) [11]: 22% | Population Healthy Nuclei (%) [11]: 59% | Population Hoechst High Intensity Objects (%) [11]: 4% | Population Membrane Permeable-Phenotype (%) [11]: 15% | Population Mitochondria Different-Phenotype (%) [11]: 7% | Population Mitotic Cells (%) [11]: 22% | Population Normal (%) [11]: 95% | Population Pyknosed Nuclei (%) [11]: 17% | Population Tubulin-Different-Phenotype (%) [11]: 6% | Total Cell Count [11]: 302 | Population Apoptotic (%) [12]: 95% | Population Fragmented Nuclei (%) [12]: 13% | Population Healthy Nuclei (%) [12]: 75% | Population Hoechst High Intensity Objects (%) [12]: 2% | Population Membrane Permeable-Phenotype (%) [12]: 10% | Population Mitochondria Different-Phenotype (%) [12]: 12% | Population Mitotic Cells (%) [12]: 4% | Population Normal (%) [12]: 97% | Population Pyknosed Nuclei (%) [12]: 11% | Population Tubulin-Different-Phenotype (%) [12]: 4% | Total Cell Count [12]: 201

O=C(NCCO)c1cccc(-c2cc(Nc3ccc(OC(F)(F)F)cc3)ncn2)c1
Population Apoptotic (%) [1]: 64% | Population Fragmented Nuclei (%) [1]: 13% | Population Healthy Nuclei (%) [1]: 72% | Population Hoechst High Intensity Objects (%) [1]: 1% | Population Membrane Permeable-Phenotype (%) [1]: 3% | Population Mitochondria Different-Phenotype (%) [1]: 3% | Population Mitotic Cells (%) [1]: 35% | Population Normal (%) [1]: 98% | Population Pyknosed Nuclei (%) [1]: 13% | Population Tubulin-Different-Phenotype (%) [1]: 1% | Total Cell Count [1]: 213 | Population Apoptotic (%) [2]: 84% | Population Fragmented Nuclei (%) [2]: 15% | Population Healthy Nuclei (%) [2]: 73% | Population Membrane Permeable-Phenotype (%) [2]: 4% | Population Mitotic Cells (%) [2]: 15% | Population Pyknosed Nuclei (%) [2]: 10% | Population Tubulin-Different-Phenotype (%) [2]: 4% | Total Cell Count [2]: 128 | Population Apoptotic (%) [3]: 84% | Population Fragmented Nuclei (%) [3]: 21% | Population Healthy Nuclei (%) [3]: 66% | Population Hoechst High Intensity Objects (%) [3]: 4% | Population Membrane Permeable-Phenotype (%) [3]: 9% | Population Mitochondria Different-Phenotype (%) [3]: 7% | Population Mitotic Cells (%) [3]: 15% | Population Normal (%) [3]: 95% | Population Pyknosed Nuclei (%) [3]: 12% | Population Tubulin-Different-Phenotype (%) [3]: 6% | Total Cell Count [3]: 274 | Population Apoptotic (%) [4]: 100% | Population Fragmented Nuclei (%) [4]: 20% | Population Healthy Nuclei (%) [4]: 68% | Population Hoechst High Intensity Objects (%) [4]: 2% | Population Mitochondria Different-Phenotype (%) [4]: 15% | Population Mitotic Cells (%) [4]: 0% | Population Normal (%) [4]: 97% | Population Tubulin-Different-Phenotype (%) [4]: 3% | Total Cell Count [4]: 77 | Population Apoptotic (%) [5]: 70% | Population Fragmented Nuclei (%) [5]: 16% | Population Healthy Nuclei (%) [5]: 73% | Population Hoechst High Intensity Objects (%) [5]: 1% | Population Membrane Permeable-Phenotype (%) [5]: 3% | Population Mitochondria Different-Phenotype (%) [5]: 3% | Population Mitotic Cells (%) [5]: 29% | Population Normal (%) [5]: 98% | Population Pyknosed Nuclei (%) [5]: 9% | Population Tubulin-Different-Phenotype (%) [5]: 2% | Total Cell Count [5]: 256 | Population Apoptotic (%) [6]: 86% | Population Fragmented Nuclei (%) [6]: 20% | Population Healthy Nuclei (%) [6]: 69% | Population Membrane Permeable-Phenotype (%) [6]: 7% | Population Mitochondria Different-Phenotype (%) [6]: 5% | Population Mitotic Cells (%) [6]: 13% | Population Tubulin-Different-Phenotype (%) [6]: 4% | Total Cell Count [6]: 156 | Population Apoptotic (%) [7]: 82% | Population Fragmented Nuclei (%) [7]: 22% | Population Healthy Nuclei (%) [7]: 64% | Population Hoechst High Intensity Objects (%) [7]: 4% | Population Membrane Permeable-Phenotype (%) [7]: 6% | Population Mitochondria Different-Phenotype (%) [7]: 3% | Population Mitotic Cells (%) [7]: 17% | Population Normal (%) [7]: 95% | Population Pyknosed Nuclei (%) [7]: 12% | Population Tubulin-Different-Phenotype (%) [7]: 1% | Total Cell Count [7]: 344 | Population Apoptotic (%) [8]: 100% | Population Fragmented Nuclei (%) [8]: 15% | Population Healthy Nuclei (%) [8]: 78% | Population Hoechst High Intensity Objects (%) [8]: 1% | Population Membrane Permeable-Phenotype (%) [8]: 12% | Population Mitochondria Different-Phenotype (%) [8]: 13% | Population Mitotic Cells (%) [8]: 0% | Population Normal (%) [8]: 98% | Population Pyknosed Nuclei (%) [8]: 5% | Population Tubulin-Different-Phenotype (%) [8]: 4% | Total Cell Count [8]: 96 | Population Apoptotic (%) [9]: 88% | Population Fragmented Nuclei (%) [9]: 15% | Population Healthy Nuclei (%) [9]: 75% | Population Hoechst High Intensity Objects (%) [9]: 2% | Population Membrane Permeable-Phenotype (%) [9]: 6% | Population Mitochondria Different-Phenotype (%) [9]: 3% | Population Mitotic Cells (%) [9]: 11% | Population Normal (%) [9]: 97% | Population Pyknosed Nuclei (%) [9]: 8% | Population Tubulin-Different-Phenotype (%) [9]: 4% | Total Cell Count [9]: 417 | Population Apoptotic (%) [10]: 96% | Population Fragmented Nuclei (%) [10]: 20% | Population Healthy Nuclei (%) [10]: 65% | Population Membrane Permeable-Phenotype (%) [10]: 9% | Population Mitochondria Different-Phenotype (%) [10]: 4% | Population Mitotic Cells (%) [10]: 3% | Population Pyknosed Nuclei (%) [10]: 14% | Population Tubulin-Different-Phenotype (%) [10]: 6% | Total Cell Count [10]: 206 | Population Apoptotic (%) [11]: 92% | Population Fragmented Nuclei (%) [11]: 18% | Population Healthy Nuclei (%) [11]: 72% | Population Hoechst High Intensity Objects (%) [11]: 3% | Population Membrane Permeable-Phenotype (%) [11]: 8% | Population Mitochondria Different-Phenotype (%) [11]: 3% | Population Mitotic Cells (%) [11]: 7% | Population Normal (%) [11]: 96% | Population Pyknosed Nuclei (%) [11]: 9% | Population Tubulin-Different-Phenotype (%) [11]: 6% | Total Cell Count [11]: 473 | Population Apoptotic (%) [12]: 91% | Population Fragmented Nuclei (%) [12]: 26% | Population Healthy Nuclei (%) [12]: 64% | Population Hoechst High Intensity Objects (%) [12]: 2% | Population Membrane Permeable-Phenotype (%) [12]: 5% | Population Mitochondria Different-Phenotype (%) [12]: 7% | Population Mitotic Cells (%) [12]: 8% | Population Normal (%) [12]: 97% | Population Pyknosed Nuclei (%) [12]: 8% | Population Tubulin-Different-Phenotype (%) [12]: 1% | Total Cell Count [12]: 143

— ChEMBL document CHEMBL5058577, “EUbOPEN Chemogenomics Library 2 (Multiplex)” (2022)
